Test results as given in ChEMBL document CHEMBL2417378, “Ligand-protein interactions of selective casein kinase 1δ inhibitors” (J Med Chem, 2013).

How the values were obtained:
[1] = molecular target: Casein kinase I isoform epsilon (Homo sapiens, UniProt P49674); assay: Inhibition of CK1 epsilon (unknown origin) using PLSRTLpSVASLPGL as substrate after 85 mins by microplate reader analysis
Brain [2] = assay: fCmax in C57Bl/6J mouse brain at 56 mg/kg, sc by LC/MS analysis; assay type: ADME, organism-based; parameters: dose 56 mg/kg, route subcutaneous; settings: in vivo
Method in brief: (§1)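 Male C57BL/6J mice got a single subcutaneous dose. Plasma and whole brain were taken at 0.5–24 h (n = 4 per time). Brain was homogenized in 60% isopropanol and samples quantified by LC-MS after protein precipitation. Free fraction came from 6 h equilibrium dialysis at 37 °C of plasma or brain homogenate spiked with 1 μM compound.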

[3] = molecular target: T1, Casein kinase I isoform delta (Homo sapiens, UniProt P48730); assay: Inhibition of CK1 delta (unknown origin) using PLSRTLpSVASLPGL as substrate after 60 mins by microplate reader analysis
[4] = molecular target: T1, Casein kinase I isoform delta; assay: Inhibition of human CK1 delta transfected in african green monkey cos7 cells after overnight incubation by whole cell assay; assay type: cell-based, COS-7
Method in brief: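 COS-7 cells in DMEM with 10% FBS were co-transfected by lipofection with mPER3-GFP and human CK1δ plasmids (1:11), then plated. Compounds, diluted in Opti-MEM, were tested at 11 concentrations overnight at 37 °C. Cells were fixed in 4% paraformaldehyde and Hoechst-stained, and nuclear translocation of mPER3-GFP was imaged on ArrayScan.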

Plasma [5] = assay: fCmax in C57Bl/6J mouse plasma at 56 mg/kg, sc by LC/MS analysis; assay type: ADME, organism-based; parameters: dose 56 mg/kg, route subcutaneous; settings: in vivo; method in brief: as §1
MAP kinase p38 [6] = molecular target: T2, MAP kinase p38 (Homo sapiens, UniProt O15264+Q15759+Q16539+P53778); assay: Inhibition of p38 (unknown origin); assay type: protein assay
Method in brief: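 p38 IC50 determined by outside SelectScreen profiling service, ATP at Km.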

[7] = molecular target: T3, Voltage-gated inwardly rectifying potassium channel KCNH2 (Homo sapiens, UniProt Q12809); assay: Displacement of [3H]dofetilide from human ERG channel
[8] = molecular target: T3, Voltage-gated inwardly rectifying potassium channel KCNH2; assay: Inhibition of human ERG channel by electrophysiological method
[9] = molecular target: Mitogen-activated protein kinase 14 (Homo sapiens) (UniProt Q16539); assay: Inhibition of MAPK14 (unknown origin) at 1 uM
[10] = molecular target: Tyrosine-protein kinase ABL1 (Homo sapiens) (UniProt P00519); assay: Inhibition of ABL (unknown origin) at 1 uM
[11] = molecular target: Mitogen-activated protein kinase kinase kinase kinase 4 (Homo sapiens) (UniProt O95819); assay: Inhibition of MAP4K4 (unknown origin) at 1 uM
[12] = molecular target: Epidermal growth factor receptor (Homo sapiens) (UniProt P00533); assay: Inhibition of EGFR (unknown origin) at 1 uM
[13] = molecular target: Tyrosine-protein kinase Lyn (Homo sapiens) (UniProt P07948); assay: Inhibition of LYN (unknown origin) at 1 uM
[14] = molecular target: Rho-associated protein kinase 2 (Homo sapiens) (UniProt O75116); assay: Inhibition of ROCK2 (unknown origin) at 1 uM
MAP kinase p38 [15] = molecular target: T2, MAP kinase p38; assay: Inhibition of p38 (unknown origin) at 1 uM; assay type: protein assay
JNK2/JNK3 (Homo sapiens) = JNK2/JNK3 (Homo sapiens) (UniProt P53779+P45984); assay: Inhibition of JNK 2/3 (unknown origin) at 1 uM; assay type: protein assay
hERG (KCNH2) [16] = assay: Therapeutic index, ratio of EC50 for human ERG channel to fCmax in mouse plasma; assay type: cell-free; settings: read-out: TI
[17] = Ratio of fCmax in brain to plasma of C57Bl/6J mouse; assay type: ADME, cell-free
Method in brief: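 Male C57BL/6J mice given a single subcutaneous dose (56 mg/kg unless noted). Plasma and whole brain were taken under isoflurane at 0.5, 1, 2, 4, 8 and 24 h (n = 4 per time point). Brain was homogenised in 4 volumes of 60% isopropanol, and samples were quantified by LC-MS after protein precipitation. Free fractions came from equilibrium dialysis of 1 μM-spiked plasma or brain homogenate (6 h, 37 °C, n = 6).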

Mus musculus = assay: In vivo inhibition of CK1 delta in C57Bl/6J mouse circardian rhythm model assessed as delay in phase shift at 56 mg/kg, sc after 3 days; assay type: functional; settings: route subcutaneous
Method in brief: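 Mice received 56 mg/kg subcutaneously for 3 days. Phase shift was taken as the start of the active period after dosing minus before dosing.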

Homo sapiens = species: Homo sapiens; assay: Inhibition of PKA alpha (unknown origin) at 1 uM
[18] = molecular target: Tyrosine-protein kinase Lck (Homo sapiens) (UniProt P06239); assay: Inhibition of LCK (unknown origin) at 1 uM
[19] = molecular target: Casein kinase I isoform alpha (Homo sapiens) (UniProt P48729); assay: Inhibition of CK1 alpha (unknown origin) at 1 uM
Plasma [20] = assay: fCmax in C57Bl/6J mouse plasma at 32 mg/kg, sc by LC/MS analysis; assay type: ADME, organism-based; parameters: dose 32 mg/kg, route subcutaneous; settings: in vivo; method in brief: as §1
Brain [21] = assay: fCmax in C57Bl/6J mouse brain at 32 mg/kg, sc by LC/MS analysis; assay type: ADME, organism-based; parameters: dose 32 mg/kg, route subcutaneous; settings: in vivo; method in brief: as §1
hERG (KCNH2) [22] = molecular target: hERG (KCNH2) (Homo sapiens, UniProt Q12809); assay: Displacement of [3H]dofetilide from human ERG channel at 10 uM; settings: probe [3H]dofetilide

T3 sequence (Q12809 whole entry): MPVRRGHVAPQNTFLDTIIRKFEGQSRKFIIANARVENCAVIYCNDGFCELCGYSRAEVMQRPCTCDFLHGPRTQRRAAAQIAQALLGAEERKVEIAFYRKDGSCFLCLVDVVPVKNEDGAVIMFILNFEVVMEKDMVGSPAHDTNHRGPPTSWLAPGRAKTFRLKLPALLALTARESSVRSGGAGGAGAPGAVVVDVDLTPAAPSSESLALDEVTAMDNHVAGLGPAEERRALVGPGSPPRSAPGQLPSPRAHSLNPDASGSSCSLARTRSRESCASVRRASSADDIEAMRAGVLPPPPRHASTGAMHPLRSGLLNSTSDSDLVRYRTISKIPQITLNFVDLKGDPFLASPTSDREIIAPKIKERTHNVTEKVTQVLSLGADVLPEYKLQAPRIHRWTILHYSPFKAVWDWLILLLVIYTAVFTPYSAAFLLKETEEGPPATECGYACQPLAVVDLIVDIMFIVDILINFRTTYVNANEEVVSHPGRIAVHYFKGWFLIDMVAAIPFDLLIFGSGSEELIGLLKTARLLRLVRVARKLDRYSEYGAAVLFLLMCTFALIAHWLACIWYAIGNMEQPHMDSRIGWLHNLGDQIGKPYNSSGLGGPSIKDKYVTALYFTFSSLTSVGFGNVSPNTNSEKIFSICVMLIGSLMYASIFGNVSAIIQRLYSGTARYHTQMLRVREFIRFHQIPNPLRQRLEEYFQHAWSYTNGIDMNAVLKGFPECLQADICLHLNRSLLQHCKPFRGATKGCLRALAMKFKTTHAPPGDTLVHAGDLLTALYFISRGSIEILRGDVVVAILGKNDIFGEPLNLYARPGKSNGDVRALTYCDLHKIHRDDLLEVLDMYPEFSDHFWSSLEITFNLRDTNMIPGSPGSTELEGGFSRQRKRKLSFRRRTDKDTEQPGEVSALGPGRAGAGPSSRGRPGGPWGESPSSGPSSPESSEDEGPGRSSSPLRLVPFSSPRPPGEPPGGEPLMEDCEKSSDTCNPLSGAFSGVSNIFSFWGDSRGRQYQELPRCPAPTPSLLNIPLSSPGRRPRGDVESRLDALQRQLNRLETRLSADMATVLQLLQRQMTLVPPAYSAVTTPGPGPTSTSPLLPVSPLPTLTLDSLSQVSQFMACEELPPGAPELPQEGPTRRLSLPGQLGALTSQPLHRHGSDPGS
T1 sequence (P48730 whole entry, canonical isoform): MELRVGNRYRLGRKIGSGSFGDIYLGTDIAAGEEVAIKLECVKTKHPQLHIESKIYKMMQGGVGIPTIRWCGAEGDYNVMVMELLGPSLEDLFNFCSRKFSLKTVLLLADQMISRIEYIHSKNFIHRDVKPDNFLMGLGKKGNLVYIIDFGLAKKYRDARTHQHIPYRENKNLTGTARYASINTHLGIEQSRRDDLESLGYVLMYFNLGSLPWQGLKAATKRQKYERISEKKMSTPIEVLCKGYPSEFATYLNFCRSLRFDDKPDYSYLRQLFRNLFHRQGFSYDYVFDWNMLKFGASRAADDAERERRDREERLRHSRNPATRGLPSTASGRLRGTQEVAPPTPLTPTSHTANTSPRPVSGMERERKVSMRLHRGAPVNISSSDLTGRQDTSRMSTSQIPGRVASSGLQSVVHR
Sequence of Casein kinase I isoform epsilon (P49674 whole entry, canonical isoform): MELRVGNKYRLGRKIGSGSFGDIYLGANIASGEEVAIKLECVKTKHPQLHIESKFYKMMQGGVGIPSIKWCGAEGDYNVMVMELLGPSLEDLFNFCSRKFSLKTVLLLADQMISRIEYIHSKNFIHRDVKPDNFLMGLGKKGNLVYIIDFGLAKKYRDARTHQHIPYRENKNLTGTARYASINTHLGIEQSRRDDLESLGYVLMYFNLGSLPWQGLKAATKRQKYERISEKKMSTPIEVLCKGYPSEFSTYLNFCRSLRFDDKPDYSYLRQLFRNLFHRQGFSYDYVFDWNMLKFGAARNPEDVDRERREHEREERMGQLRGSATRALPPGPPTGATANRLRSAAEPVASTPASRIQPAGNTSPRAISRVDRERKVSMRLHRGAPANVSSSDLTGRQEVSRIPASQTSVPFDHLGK
Sequence of Mitogen-activated protein kinase kinase kinase kinase 4 (Homo sapiens) (O95819 2-1239 limits assumed): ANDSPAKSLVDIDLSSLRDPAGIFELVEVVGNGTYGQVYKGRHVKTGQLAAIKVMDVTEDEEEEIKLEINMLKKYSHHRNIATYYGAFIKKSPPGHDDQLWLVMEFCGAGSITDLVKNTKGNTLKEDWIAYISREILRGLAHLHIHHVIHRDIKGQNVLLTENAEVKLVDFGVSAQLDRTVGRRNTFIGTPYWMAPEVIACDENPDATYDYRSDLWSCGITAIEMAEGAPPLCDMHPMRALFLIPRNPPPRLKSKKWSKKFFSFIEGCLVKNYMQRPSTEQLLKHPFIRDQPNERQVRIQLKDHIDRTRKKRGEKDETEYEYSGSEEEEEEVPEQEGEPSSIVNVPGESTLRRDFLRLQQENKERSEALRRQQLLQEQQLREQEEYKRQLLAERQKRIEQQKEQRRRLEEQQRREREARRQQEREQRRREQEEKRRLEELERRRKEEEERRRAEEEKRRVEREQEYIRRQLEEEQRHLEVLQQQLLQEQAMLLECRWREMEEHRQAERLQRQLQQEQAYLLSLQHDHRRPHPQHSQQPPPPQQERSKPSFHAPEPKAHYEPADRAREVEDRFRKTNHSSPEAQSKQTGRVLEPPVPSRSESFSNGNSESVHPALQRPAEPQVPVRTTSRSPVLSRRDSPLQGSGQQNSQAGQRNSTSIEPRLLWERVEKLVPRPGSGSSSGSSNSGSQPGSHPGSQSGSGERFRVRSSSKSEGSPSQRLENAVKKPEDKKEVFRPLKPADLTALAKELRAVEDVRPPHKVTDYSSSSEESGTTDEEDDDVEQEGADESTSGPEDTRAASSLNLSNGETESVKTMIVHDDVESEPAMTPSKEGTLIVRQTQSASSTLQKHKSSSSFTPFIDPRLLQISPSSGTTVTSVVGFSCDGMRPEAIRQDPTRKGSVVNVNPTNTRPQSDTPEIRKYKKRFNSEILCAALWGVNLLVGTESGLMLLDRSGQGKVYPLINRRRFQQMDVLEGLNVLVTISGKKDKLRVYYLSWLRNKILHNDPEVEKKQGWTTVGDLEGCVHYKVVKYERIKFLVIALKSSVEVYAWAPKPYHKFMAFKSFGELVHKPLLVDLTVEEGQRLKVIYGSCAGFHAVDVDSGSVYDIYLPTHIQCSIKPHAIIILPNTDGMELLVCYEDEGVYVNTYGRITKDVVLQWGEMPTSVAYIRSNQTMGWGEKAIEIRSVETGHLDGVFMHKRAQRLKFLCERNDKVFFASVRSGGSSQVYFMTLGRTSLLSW
Sequence of Epidermal growth factor receptor (Homo sapiens) (P00533 whole entry): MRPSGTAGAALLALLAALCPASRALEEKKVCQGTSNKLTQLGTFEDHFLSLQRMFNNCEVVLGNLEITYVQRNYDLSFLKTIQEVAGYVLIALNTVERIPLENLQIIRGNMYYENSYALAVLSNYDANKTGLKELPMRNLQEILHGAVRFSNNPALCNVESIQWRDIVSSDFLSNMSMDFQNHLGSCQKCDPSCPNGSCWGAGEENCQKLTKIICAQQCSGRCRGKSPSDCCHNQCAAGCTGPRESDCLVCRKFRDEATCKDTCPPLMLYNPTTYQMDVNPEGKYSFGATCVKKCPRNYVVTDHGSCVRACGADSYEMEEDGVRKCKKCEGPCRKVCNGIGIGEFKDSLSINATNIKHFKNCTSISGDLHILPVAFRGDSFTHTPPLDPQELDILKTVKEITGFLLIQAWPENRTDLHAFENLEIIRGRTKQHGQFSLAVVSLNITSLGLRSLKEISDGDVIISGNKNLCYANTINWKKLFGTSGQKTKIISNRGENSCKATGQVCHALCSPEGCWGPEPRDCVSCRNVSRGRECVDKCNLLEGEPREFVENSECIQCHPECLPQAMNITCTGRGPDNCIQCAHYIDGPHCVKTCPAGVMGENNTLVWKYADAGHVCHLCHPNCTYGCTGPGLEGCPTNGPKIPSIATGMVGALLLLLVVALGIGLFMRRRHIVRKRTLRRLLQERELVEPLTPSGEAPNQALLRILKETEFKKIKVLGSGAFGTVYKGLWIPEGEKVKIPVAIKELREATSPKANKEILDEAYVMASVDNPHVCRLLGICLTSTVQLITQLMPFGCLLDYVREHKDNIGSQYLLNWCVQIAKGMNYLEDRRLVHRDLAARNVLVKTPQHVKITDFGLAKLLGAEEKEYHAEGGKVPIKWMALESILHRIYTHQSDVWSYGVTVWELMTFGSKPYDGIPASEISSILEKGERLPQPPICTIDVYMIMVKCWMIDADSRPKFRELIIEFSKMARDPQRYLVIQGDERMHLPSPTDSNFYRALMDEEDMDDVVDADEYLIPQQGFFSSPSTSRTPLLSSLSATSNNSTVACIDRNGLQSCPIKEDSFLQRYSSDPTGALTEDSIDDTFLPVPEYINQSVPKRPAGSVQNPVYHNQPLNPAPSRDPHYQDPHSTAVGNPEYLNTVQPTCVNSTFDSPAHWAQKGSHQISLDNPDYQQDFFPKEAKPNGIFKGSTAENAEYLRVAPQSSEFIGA
Sequence of Casein kinase I isoform alpha (Homo sapiens) (P48729 2-337 limits assumed): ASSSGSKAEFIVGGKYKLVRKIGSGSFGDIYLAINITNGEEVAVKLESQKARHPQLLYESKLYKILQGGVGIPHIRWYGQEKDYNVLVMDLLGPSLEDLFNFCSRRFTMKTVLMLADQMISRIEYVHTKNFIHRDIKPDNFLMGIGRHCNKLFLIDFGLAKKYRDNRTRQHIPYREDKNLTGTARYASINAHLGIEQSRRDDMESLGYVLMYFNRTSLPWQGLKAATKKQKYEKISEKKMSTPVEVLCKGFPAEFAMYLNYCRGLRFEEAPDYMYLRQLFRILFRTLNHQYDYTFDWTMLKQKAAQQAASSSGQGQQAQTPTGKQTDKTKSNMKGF

SMILES | IC50 [1] | fCmax (Brain [2]) | IC50 [3] | IC50 [4] | fCmax (Plasma [5]) | IC50 (MAP kinase p38 [6]) | IC50 [7] | IC50 [8] | inhibition [11] | inhibition [12] | inhibition (MAP kinase p38 [15]) | other results
CNCc1cc(-c2cn(C)nc2-c2ccc(F)cc2)ccn1 | 67.2 nM | 7.53 µM | 12.9 nM | 63.8 nM | 9.66 µM | 3040 nM |  |  |  |  |  | 
Cn1cc(-c2ccnc(C3COCCN3)c2)c(-c2ccc(F)cc2)n1 (single isomer, unassigned; (-)) | 28.2 nM | 3.7 µM | 5.3 nM | 90 nM | 1.95 µM | > 1000 nM | 25900 nM | 4430 nM |  |  |  | 
Cn1cc(-c2ccncc2)c(-c2ccc(F)cc2)n1 | 305 nM |  | 48.1 nM | 545 nM |  | 126 nM |  |  | 66% | 80% | 85% | inhibition [9]: 55%; inhibition [10]: 61%; inhibition [13]: 70.5%; inhibition [14]: 52%; inhibition (JNK2/JNK3 (Homo sapiens)): 48%
Cn1cc(-c2ccnc3c2OCCNC3)c(-c2ccc(F)cc2)n1 | 27 nM | 2.97 µM |  | 39 nM | 8.82 µM | 654 nM | > 79600 nM | 25700 nM |  |  |  | selectivity ratio (hERG (KCNH2) [16]): 3; Kp uu [17]: 0.33; Time (Mus musculus): 175 min
Nc1nccc(-c2c(-c3ccc(F)cc3)ncn2C2CCCCC2)n1 |  |  |  |  |  | 39.2 nM |  |  | > 50% | > 50% | > 50% | inhibition (Homo sapiens): > 50%; inhibition [18]: > 50%; inhibition [19]: > 50%; fCmax (Plasma [20]): 0.752 µM; fCmax (Brain [21]): 0.241 µM
Cn1cc(-c2ccnc(CO)c2)c(-c2ccc(F)cc2)n1 | 81.6 nM |  | 14.2 nM | 237 nM |  |  |  |  |  |  | 42% | inhibition at 10 µM (hERG (KCNH2) [22]): 6%
